Test results taken from ChEMBL document CHEMBL5113456, “2-Aminopyridines with a shortened amino sidechain as potent, selective, and highly permeable human neuronal nitric oxide synthase inhibitors” (Bioorg Med Chem, 2022).

Legend:
Nitric oxide synthase 1 [1] = target: Nitric oxide synthase 1 (Rattus norvegicus, UniProt P29476)
[2] = Effective permeability of compound in PBS buffer at pH 7.4 at 200 uM incubated for 17 hrs by PAMPA-BBB assay; assay type: ADME; settings: read-out: Peff
Nitric oxide synthase 1 [3] = target: Nitric oxide synthase 1 (Homo sapiens, UniProt P29475)
[4] = target: Nitric oxide synthase, inducible (Homo sapiens, UniProt P35228); assay: Inhibition of human iNOS using L-arginine as substrate assessed as reduction in NO production in the presence of NADPH by NO-hemoglobin capture assay
How it was run: (§1)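 Ki was obtained from IC50 by the Cheng–Prusoff equation. […] Enzyme was purified human NOS isoform. Assay buffer was 100 mM HEPES, 10% glycerol, pH 7.4–7.5, and stock buffer was 100 mM HEPES, pH 7.4–7.5. Plate reader syringe lines were equilibrated with assay buffer before the run.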

Nitric oxide synthase 3 = target: T1, Nitric oxide synthase 3 (Homo sapiens, UniProt P29474); assay: Inhibition of human eNOS using L-arginine as substrate assessed as reduction in NO production in the presence of NADPH by NO-hemoglobin capture assay
T1 sequence (P29474 whole entry): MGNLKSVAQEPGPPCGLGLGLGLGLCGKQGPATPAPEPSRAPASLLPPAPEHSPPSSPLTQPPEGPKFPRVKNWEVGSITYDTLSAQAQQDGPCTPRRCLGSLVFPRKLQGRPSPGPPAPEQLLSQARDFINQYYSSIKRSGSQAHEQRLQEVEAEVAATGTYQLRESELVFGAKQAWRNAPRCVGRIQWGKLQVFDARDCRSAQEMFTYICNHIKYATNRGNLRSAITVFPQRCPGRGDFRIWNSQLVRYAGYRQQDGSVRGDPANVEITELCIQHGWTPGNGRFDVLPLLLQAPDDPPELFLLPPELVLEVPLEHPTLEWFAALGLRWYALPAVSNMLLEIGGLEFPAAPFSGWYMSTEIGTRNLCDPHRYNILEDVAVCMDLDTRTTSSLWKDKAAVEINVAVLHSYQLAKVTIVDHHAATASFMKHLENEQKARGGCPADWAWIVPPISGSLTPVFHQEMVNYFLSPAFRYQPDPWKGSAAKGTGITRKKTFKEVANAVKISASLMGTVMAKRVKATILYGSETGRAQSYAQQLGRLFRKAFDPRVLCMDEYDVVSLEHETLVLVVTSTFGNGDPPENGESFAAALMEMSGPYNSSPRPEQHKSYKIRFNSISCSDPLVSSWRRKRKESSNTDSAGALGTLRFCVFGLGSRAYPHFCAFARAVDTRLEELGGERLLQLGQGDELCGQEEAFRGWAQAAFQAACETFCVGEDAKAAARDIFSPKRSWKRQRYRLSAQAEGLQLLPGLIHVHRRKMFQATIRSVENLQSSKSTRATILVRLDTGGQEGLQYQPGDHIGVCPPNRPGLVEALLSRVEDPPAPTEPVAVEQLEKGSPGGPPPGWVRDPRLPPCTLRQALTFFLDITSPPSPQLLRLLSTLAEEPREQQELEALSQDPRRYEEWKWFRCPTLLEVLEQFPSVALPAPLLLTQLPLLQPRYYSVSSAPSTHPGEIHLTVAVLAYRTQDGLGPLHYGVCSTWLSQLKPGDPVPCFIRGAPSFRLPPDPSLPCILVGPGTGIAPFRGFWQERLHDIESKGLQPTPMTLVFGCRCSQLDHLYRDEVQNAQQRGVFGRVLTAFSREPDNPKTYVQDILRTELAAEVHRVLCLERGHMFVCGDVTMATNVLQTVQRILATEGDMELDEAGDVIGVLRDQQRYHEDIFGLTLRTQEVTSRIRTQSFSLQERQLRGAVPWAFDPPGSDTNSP
How it was run: as §1

Sequence of Nitric oxide synthase 1 (Homo sapiens, UniProt P29475) (P29475 whole entry): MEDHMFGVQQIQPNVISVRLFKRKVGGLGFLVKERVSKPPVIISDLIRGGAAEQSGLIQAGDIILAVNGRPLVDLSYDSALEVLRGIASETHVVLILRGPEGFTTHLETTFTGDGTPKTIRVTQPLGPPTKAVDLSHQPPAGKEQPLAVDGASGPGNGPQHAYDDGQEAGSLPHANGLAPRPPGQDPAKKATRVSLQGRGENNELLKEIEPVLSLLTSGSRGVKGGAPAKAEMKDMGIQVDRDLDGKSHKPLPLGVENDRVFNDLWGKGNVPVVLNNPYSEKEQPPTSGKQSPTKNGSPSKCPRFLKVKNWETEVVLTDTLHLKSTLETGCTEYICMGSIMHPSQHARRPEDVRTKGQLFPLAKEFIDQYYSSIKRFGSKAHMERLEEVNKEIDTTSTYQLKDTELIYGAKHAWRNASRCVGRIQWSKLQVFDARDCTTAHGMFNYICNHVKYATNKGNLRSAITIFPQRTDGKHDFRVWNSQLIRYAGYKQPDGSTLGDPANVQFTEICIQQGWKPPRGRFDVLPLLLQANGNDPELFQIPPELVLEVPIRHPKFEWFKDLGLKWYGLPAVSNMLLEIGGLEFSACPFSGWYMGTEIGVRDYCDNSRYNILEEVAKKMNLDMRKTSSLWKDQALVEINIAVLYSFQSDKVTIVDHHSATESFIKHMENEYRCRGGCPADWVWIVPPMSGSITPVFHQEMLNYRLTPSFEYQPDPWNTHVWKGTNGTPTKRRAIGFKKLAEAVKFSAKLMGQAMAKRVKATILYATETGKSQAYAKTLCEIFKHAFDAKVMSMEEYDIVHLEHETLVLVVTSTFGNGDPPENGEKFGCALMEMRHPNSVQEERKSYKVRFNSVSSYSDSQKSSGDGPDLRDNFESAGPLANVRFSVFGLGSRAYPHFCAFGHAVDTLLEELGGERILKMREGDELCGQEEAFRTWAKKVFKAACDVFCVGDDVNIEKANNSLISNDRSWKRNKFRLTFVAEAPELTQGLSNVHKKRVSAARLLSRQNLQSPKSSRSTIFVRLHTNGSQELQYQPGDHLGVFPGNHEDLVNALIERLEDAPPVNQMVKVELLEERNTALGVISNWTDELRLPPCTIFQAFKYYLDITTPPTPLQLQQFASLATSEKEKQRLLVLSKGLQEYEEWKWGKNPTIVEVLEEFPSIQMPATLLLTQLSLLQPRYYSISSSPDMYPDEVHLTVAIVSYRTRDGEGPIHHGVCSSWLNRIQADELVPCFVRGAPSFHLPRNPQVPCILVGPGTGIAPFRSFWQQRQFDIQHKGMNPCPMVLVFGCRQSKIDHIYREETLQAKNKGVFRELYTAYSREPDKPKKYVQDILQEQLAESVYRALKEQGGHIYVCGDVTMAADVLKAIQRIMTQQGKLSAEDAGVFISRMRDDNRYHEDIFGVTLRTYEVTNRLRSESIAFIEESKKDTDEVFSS
Sequence of Nitric oxide synthase, inducible (P35228 whole entry, canonical isoform): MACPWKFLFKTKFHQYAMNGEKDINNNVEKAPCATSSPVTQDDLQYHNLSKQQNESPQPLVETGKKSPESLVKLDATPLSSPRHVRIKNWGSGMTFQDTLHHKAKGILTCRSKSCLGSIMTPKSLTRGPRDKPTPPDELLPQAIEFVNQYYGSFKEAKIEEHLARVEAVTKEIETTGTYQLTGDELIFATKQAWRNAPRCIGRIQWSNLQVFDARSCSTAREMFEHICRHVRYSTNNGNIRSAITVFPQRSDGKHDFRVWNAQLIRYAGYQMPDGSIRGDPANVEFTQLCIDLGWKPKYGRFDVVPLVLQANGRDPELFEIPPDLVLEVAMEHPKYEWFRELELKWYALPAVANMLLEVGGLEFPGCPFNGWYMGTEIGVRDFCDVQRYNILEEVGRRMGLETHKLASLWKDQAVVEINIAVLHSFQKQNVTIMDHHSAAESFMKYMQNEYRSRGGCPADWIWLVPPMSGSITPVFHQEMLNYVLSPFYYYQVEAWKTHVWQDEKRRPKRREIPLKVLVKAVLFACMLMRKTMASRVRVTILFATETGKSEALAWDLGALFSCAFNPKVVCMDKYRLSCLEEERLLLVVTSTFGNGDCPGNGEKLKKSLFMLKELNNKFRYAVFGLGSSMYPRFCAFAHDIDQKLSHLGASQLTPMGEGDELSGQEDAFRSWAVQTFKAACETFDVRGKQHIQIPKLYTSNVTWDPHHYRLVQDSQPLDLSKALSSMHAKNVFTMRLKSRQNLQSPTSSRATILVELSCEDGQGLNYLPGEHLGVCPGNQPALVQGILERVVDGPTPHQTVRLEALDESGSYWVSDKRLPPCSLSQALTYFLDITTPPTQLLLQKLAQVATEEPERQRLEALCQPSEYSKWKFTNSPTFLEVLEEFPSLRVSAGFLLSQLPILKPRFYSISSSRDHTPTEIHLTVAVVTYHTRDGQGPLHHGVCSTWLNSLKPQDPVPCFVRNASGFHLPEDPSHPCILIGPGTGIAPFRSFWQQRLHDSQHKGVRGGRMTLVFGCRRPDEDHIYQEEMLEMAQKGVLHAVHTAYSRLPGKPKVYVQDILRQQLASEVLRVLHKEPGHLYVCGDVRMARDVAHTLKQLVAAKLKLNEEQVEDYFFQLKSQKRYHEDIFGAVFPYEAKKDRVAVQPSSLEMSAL
Sequence of Nitric oxide synthase 1 (Rattus norvegicus, UniProt P29476) (P29476 whole entry): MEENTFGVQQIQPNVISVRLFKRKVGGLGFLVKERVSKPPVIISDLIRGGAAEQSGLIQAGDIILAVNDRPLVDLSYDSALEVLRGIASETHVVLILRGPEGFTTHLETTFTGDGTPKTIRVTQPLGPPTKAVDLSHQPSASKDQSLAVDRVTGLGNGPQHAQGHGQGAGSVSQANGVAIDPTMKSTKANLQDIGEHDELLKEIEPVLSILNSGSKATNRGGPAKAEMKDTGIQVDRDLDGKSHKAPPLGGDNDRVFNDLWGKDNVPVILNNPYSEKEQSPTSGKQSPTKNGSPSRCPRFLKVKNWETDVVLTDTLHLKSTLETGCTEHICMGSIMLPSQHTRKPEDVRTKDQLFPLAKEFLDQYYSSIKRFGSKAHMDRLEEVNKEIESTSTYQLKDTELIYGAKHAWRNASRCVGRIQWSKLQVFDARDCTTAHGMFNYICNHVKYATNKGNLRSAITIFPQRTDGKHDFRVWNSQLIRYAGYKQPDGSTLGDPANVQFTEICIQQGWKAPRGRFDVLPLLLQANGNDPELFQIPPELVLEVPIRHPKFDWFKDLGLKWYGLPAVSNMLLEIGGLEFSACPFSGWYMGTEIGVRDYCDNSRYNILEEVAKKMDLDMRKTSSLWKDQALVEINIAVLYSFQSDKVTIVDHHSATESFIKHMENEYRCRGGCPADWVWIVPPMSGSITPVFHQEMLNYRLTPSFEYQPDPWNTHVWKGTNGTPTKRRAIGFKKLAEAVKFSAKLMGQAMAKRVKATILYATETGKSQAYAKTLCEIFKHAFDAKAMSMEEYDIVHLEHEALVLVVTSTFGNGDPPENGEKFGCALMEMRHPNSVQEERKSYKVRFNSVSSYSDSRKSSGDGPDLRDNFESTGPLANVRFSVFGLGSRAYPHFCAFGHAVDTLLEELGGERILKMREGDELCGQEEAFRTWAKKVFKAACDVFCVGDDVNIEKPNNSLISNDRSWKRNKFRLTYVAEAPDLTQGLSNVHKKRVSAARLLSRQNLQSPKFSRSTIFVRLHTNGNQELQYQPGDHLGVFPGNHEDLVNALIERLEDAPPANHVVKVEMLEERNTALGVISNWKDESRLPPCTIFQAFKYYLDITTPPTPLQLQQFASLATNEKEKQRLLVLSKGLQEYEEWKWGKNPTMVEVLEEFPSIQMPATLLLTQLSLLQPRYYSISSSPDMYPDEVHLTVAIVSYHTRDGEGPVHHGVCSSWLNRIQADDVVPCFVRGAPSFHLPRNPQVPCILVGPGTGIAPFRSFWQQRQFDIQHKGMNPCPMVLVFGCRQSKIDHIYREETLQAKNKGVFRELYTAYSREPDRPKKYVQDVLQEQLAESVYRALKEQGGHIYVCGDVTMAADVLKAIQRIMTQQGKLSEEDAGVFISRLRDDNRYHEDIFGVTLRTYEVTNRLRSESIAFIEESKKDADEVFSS

SMILES | Ki (Nitric oxide synthase 1 [1]) [µM] | Papp at 17 h, 200 µM [2] [×10⁻⁶ cm/s] | Ki (Nitric oxide synthase 1 [3]) [µM] | Ki [4] [µM] | Ki (Nitric oxide synthase 3) [µM]
Cc1cc(N)nc(C#CCN2CCN(C)CC2)c1 | – | 3.2 | – | – | 43.8
Cc1cc(N)nc(C#CCN2CCC(F)(F)CC2)c1 | 1.59 | 21.1 | 1.43 | 27.4 | 18.9
Cc1cc(N)nc(C#CCCN(C)C)c1 | 0.242 | 4.7 | 0.327 | 29.8 | 70.5
Cc1cc(N)nc(CCCN2CCN(C)CC2)c1 | 0.056 | 2.2 | – | – | 12.5
Cc1cc(N)nc(CCCN2CCC(F)(F)CC2)c1 | 0.046 | 17.3 | 0.048 | 6.48 | 18.6

Molecules with a lower Ki (Nitric oxide synthase 3), results first:

Ki (Nitric oxide synthase 1 [1]) [µM] | Papp at 17 h, 200 µM [2] [×10⁻⁶ cm/s] | Ki (Nitric oxide synthase 1 [3]) [µM] | Ki [4] [µM] | Ki (Nitric oxide synthase 3) [µM] | SMILES
0.465 | 19.6 | 0.488 | 11.1 | 5.13 | Cc1cc(N)nc(C#CCN2CC(F)(F)C2)c1
– | 2 | – | – | 3.66 | Cc1cc(N)nc(CCCN(C)C)c1
– | 0.96 | – | – | 1.47 | CNCCCc1cc(C)cc(N)n1
– | 2.3 | – | 7.67 | 7.35 | Cc1cc(N)nc(CCCCN(C)C)c1
– | 4.7 | – | – | 1.92 | CNCC#Cc1cc(C)cc(N)n1
0.095 | 17.5 | 0.149 | 4.36 | 6.27 | Cc1cc(N)nc(CCCN2CC(F)(F)C2)c1
